Values after ≈ are worked out from the molar mass of the structure shown. Active and inactive are the calls of the source.
Key:
[1] = test system: Mycobacterium tuberculosis; assay: Antimicrobial activity against Mycobacterium tuberculosis H37Rv in GASTD medium after 10 days by spectrophotometric analysis; assay type: functional, organism-based; settings: 240 h
Summary of the method: (§1)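 Virulent H37Rv, twofold microdilution in iron-limiting GASTD or GASTD plus 100 μM FeCl3, started at OD600 0.001 from deferrated stocks. Compounds were added in DMSO (0.5% final) up to 500 μM or the solubility limit. Cultures sat stationary for 10 days at 37 °C, read at OD600. IC50 from sigmoidal fits to triplicates; MIC90 is the lowest concentration giving ≥90% inhibition versus DMSO controls. Ratios are +Fe/GASTD.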

[2] = test system: Mycobacterium tuberculosis; assay: Antimicrobial activity against Mycobacterium tuberculosis H37Rv in GASTD medium supplemented with 100 uM FeCl3 after 10 days by spectrophotometric analysis; assay type: functional, organism-based; settings: 240 h; summary of the method: as §1
[3] = test system: Yersinia pestis; assay: Antimicrobial activity against Yersinia pestis KIM6-2082.1+ in PMHD medium after 26 hrs by spectrophotometric analysis; assay type: functional, organism-based
[4] = test system: Yersinia pestis; assay: Antimicrobial activity against Yersinia pestis KIM6-2082.1+ in PMHD medium supplemented with 100 uM FeCl3 after 26 hrs by spectrophotometric analysis; assay type: functional, organism-based
[5] = test system: Yersinia pestis; assay: Ratio of IC50 for Yersinia pestis KIM6-2082.1+ in PMHD medium supplemented with 100 uM FeCl3 to IC50 for Yersinia pestis KIM6-2082.1+ in Fe-deficient PMHD medium; assay type: functional
[6] = test system: Yersinia pestis; assay: Ratio of MIC90 for Yersinia pestis KIM6-2082.1+ in PMHD medium supplemented with 100 uM FeCl3 to IC50 for Yersinia pestis KIM6-2082.1+ in Fe-deficient PMHD medium; assay type: functional
[7] = test system: Yersinia pestis; assay: Bactericidal activity against Yersinia pestis KIM6-2082.1+ in PMHD medium at 2 times MIC after 3 days by colony counting; assay type: functional, organism-based
[8] = test system: Mycobacterium tuberculosis; assay: Ratio of IC50 for Mycobacterium tuberculosis H37Rv in GASTD medium supplemented with 100 uM FeCl3 to IC50 for Mycobacterium tuberculosis H37Rv in Fe-deficient GASTD medium; assay type: functional; summary of the method: as §1
[9] = test system: Mycobacterium tuberculosis; assay: Ratio of MIC90 for Mycobacterium tuberculosis H37Rv in GASTD medium supplemented with 100 uM FeCl3 to MIC90 for Mycobacterium tuberculosis H37Rv in Fe-deficient GASTD medium; assay type: functional; summary of the method: as §1
[10] = test system: Mycobacterium tuberculosis; assay: Bactericidal activity against Mycobacterium tuberculosis H37Rv in GASTD medium at 2 times MIC after 30 days by colony counting; assay type: functional, organism-based
Summary of the method: (§2)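 Duplicate GASTD cultures were treated and incubated as in the growth assay (37 °C, 10 days), then serial 10-fold dilutions were plated on Middlebrook 7H11. Colonies were counted after 30 days at 37 °C and reported as CFU/mL. Bactericidal was defined as >99% killing relative to inoculum.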

[11] = test system: Yersinia pestis; assay: Bactericidal activity against Yersinia pestis KIM6-2082.1+ in PMHD medium at MIC after 3 days by colony counting; assay type: functional, organism-based
[12] = test system: HeLa; assay: Cytotoxicity against human HeLa cells at 16 uM after 24 hrs by ATPLite assay; assay type: cell-based
Summary of the method: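 HeLa cells in 96-well format, read with an ATPLite reagent-based viability assay. Cell–compound contact lasted 4 hr or 24 hr, and viability was expressed relative to untreated controls.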

[13] = test system: Mycobacterium tuberculosis; assay: Bactericidal activity against Mycobacterium tuberculosis H37Rv in GASTD medium at MIC after 30 days by colony counting; assay type: functional, organism-based; summary of the method: as §2

SMILES	IC50 [1] [µM]	MIC90 [1] [µM]	IC50 [2] [µM]	MIC90 [2] [µM]	IC50 [3] [µM]	MIC90 [3] [µM]	IC50 [4] [µM]	MIC90 [4] [µM]	Ratio IC50 [5]	Ratio [6]	Activity [7]	Ratio IC50 [8]	Ratio [9]	Activity [10]	Activity [11]	Activity [12] [%]	Activity [13]
O=C(c1ccncc1)N1N=C(c2ccccc2O)C[C@H]1c1ccc(O)cc1	> 8	> 8	> 4	> 4	> 8	> 8	> 8	> 8									
CN[C@@H]1[C@H](O[C@H]2[C@H](O[C@H]3[C@H](O)[C@@H](O)[C@H](N=C(N)N)[C@@H](O)[C@@H]3N=C(N)N)O[C@@H](C)[C@]2(O)C=O)O[C@@H](CO)[C@H](O)[C@H]1O [STREPTOMYCIN]					1	1 (≈ 0.582 µg/mL)	1	2 (≈ 1.16 µg/mL)	1	2	Active						
Oc1ccccc1C1=NN[C@H](c2ccccc2O)C1	25	66 (≈ 16.8 µg/mL)	18	59 (≈ 15 µg/mL)	9	31 (≈ 7.88 µg/mL)	> 8	> 8				1	1	Active	Active		
O=C(c1ccccc1)N1N=C(c2ccccc2O)C[C@H]1c1ccc(O)cc1	> 63	> 63	> 16	> 63	> 31	> 31	> 16	> 16									
Cc1ccccc1[C@@H]1CC(c2ccccc2O)=NN1C(N)=S	7	16 (≈ 4.98 µg/mL)	7	16 (≈ 4.98 µg/mL)	> 62	> 63	> 31	> 31				1	1	Active		24	
CC(=O)N1N=C(c2ccccc2O)C[C@H]1c1ccc(O)cc1	> 8	> 8	> 8	> 8	> 16	> 16	> 16	> 16									
Cc1ccc(S(=O)(=O)N2N=C(c3ccccc3O)C[C@H]2c2ccc(O)cc2)cc1	> 63	> 63	> 31	> 31	> 31	> 31	> 16	> 16									
O=C(c1ccccc1)N1N=C(c2ccccc2O)C[C@H]1c1ccccc1O	84	> 500	98	> 500	> 31	> 31	> 63	> 63				1					
Oc1ccc([C@@H]2CC(c3ccccc3O)=NN2)cc1	46	125 (≈ 31.8 µg/mL)	37	125 (≈ 31.8 µg/mL)	20	> 31	> 31	> 31	>2			1	1				Active
N=C(NO)N/N=C/c1ccc(O)cc1	43	222 (≈ 43.1 µg/mL)	43	132 (≈ 25.6 µg/mL)	> 500	> 500	> 500	> 500				1	1	Active			
O=C(NO)N/N=C/c1ccc(O)cc1	97	146 (≈ 28.5 µg/mL)	40	97 (≈ 18.9 µg/mL)	> 250	> 250	> 250	> 250				0.4	1	Active			
O=S(=O)(c1ccccc1)N1N=C(c2ccccc2O)C[C@H]1c1ccccc1O	> 63	> 63	> 16	> 31	8	> 31	> 31	> 31	>4								
NC(=S)N1N=C(c2ccccc2O)C[C@H]1c1ccccc1O	53	125 (≈ 39.2 µg/mL)	50	125 (≈ 39.2 µg/mL)	181	> 250	> 63	> 63				1	1	Active			
CC(=O)N1N=C(c2ccccc2O)C[C@H]1c1ccccc1O	> 31	> 32	> 16	> 16	> 31	> 31	> 31	> 31									
O=C(NO)N1N=C(c2ccccc2O)C[C@H]1c1ccc(O)cc1	42	125 (≈ 39.2 µg/mL)	40	> 31	13	> 31	> 31	> 31	>2			1					Active
NNC(=O)c1ccncc1 [ISONIAZID]	0.07	0.2 (≈ 0.0274 µg/mL)	0.09	0.2 (≈ 0.0274 µg/mL)								1	1	Active			
NC(=O)N1N=C(c2ccccc2O)C[C@H]1c1ccc(O)cc1	> 63	> 63	> 32	> 63	> 31	> 31	> 31	> 31									
C/C(=N\NC(=O)NO)c1ccc(O)cc1	> 500	> 500	> 500	> 500	> 500	> 500	> 500	> 500									
O=C(c1ccncc1)N1N=C(c2ccccc2O)C[C@H]1c1ccccc1O	8	16 (≈ 5.75 µg/mL)	8	16 (≈ 5.75 µg/mL)	> 16	> 16	> 16	> 16				1	1	Active			
O=C(NO)N/N=C/c1ccccc1O	> 16	> 16	> 16	> 16	> 16	> 16	> 4	> 4									
O=C(NO)N1N=C(c2ccccc2O)C[C@H]1c1ccccc1O	54	> 63	> 32	> 31	8	> 31	> 31	> 31	>4								
Cc1ccc(S(=O)(=O)N2N=C(c3ccccc3O)C[C@H]2c2ccccc2O)cc1	> 63	> 63	> 31	> 31	> 31	> 31	> 16	> 16									
C/C(=N\NC(=O)NO)c1ccccc1O	> 8	> 8	> 8	> 8	> 4	> 4	> 2	> 2									
N/C(=N\O)N/N=C/c1ccccc1O	11	222 (≈ 43.1 µg/mL)	15	26 (≈ 5.05 µg/mL)	70	250 (≈ 48.5 µg/mL)	305	> 500	4	>2	Active	1	1	Active			
N=C(N)N1N=C(c2ccccc2O)C[C@H]1c1ccc(O)cc1	31	125 (≈ 37 µg/mL)	26	76 (≈ 22.5 µg/mL)	> 125	> 125	> 63	> 63				1	1	Active			
O=S(=O)(c1ccccc1)N1N=C(c2ccccc2O)C[C@H]1c1ccc(O)cc1	> 63	> 63	> 31	> 31	> 16	> 16	> 31	> 31									
NC(=O)N1N=C(c2ccccc2O)C[C@H]1c1ccccc1O	77	208 (≈ 61.8 µg/mL)	64	104 (≈ 30.9 µg/mL)	> 250	> 250	> 250	> 250				1	0.5	Active			

Reference: ChEMBL document CHEMBL1914393, “Chemical scaffolds with structural similarities to siderophores of nonribosomal peptide-polyketide origin as novel antimicrobials against Mycobacterium tuberculosis and Yersinia pestis” (Bioorg Med Chem Lett, 2011)
